ChEMBL document CHEMBL1144395, “Design and synthesis of potent pyridazine inhibitors of p38 MAP kinase” (Bioorg Med Chem Lett, 2005)

What was measured:
THP-1 = test: Inhibitory concentration against TNF-alpha production in THP-1 cells; assay type: functional, cell-based; details: Homo sapiens
[1] = Inhibitory activity against mitogen-activated protein kinase p38; parameters: species or system Homo sapiens
[2] = Inhibitory activity against c-Jun N-terminal kinase 3 (JNK3); parameters: species or system Homo sapiens
Cell line = test: Inhibitory concentration against LPS-induced release of TNF-alpha in human whole blood; assay type: functional, cell-based
Mus musculus = species: Mus musculus; test: Effective dose against murine LPS challenge model; assay type: functional
How it was run: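 Oral dosing to BALB/c mice (n = 5) 1 h before intravenous LPS ([…]); blood taken 90 min after LPS, serum TNF-α measured by ELISA; % inhibition = [(vehicle control − compound)/(vehicle control)] × 100; ED50 derived from this inhibition.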

Rattus norvegicus = species: Rattus norvegicus; test: Effective dose against rat collagen-induced arthritis (CIA) model; assay type: functional

Structure (SMILES) | IC50 (THP-1) [nM] | Ki [1] [nM] | Ki [2] [nM] | IC50 (Cell line) [nM] | ED50 (Mus musculus) [mg/kg] | ED50 (Rattus norvegicus) [mg/kg]
O=C(CO)N[C@H](CNc1cc(-c2ccncc2)c(-c2cccc3ccccc23)nn1)Cc1ccccc1 | 661 | 65.9 | 211 |  |  | 
CC(C)C[C@H]1CN(c2cc(-c3ccncc3)c(-c3cccc4ccccc34)nn2)CCN1 | 63.6 | 29.7 | 650 | 547 |  | 
O=C(CNc1nccc(-c2cc(C3CCNCC3)nnc2-c2cccc(C(F)(F)F)c2)n1)c1ccccc1 | 1290 | 709 | > 10000 |  |  | 
CC(Nc1nccc(-c2cc(C3CCNCC3)nnc2-c2cccc(C(F)(F)F)c2)n1)c1ccc(F)cc1 (centres undefined) | 93.4 | 10.2 | > 10000 |  |  | 
c1ccc(C[C@@H](CNc2cc(-c3ccncc3)c(-c3cccc4ccccc34)nn2)N2CCCC2)cc1 | 5.5 | 9.2 | 81.5 |  |  | 
CC(N)(CNc1cc(-c2ccncn2)c(-c2cccc(C(F)(F)F)c2)nn1)Cc1ccccc1 (centres undefined) | 251 | 179 | > 10000 |  |  | 
O=C(CNc1nccc(-c2cc(C3CCNCC3)nnc2-c2cccc(C(F)(F)F)c2)n1)c1ccc(F)cc1 | 1240 | 1770 | > 10000 |  |  | 
c1ccc(C[C@H]2CN(c3cc(-c4ccncc4)c(-c4cccc5ccccc45)nn3)CCN2)cc1 | 67.6 | 7.3 | 160 | 240 | 1.28 | 2.7
N[C@H](CNc1cc(-c2ccncn2)c(-c2cccc(C(F)(F)F)c2)nn1)Cc1ccccc1 | 40.2 | 56.2 | > 10000 | 1830 |  | 
C[C@H](Nc1cc(-c2cc(C3CCNCC3)nnc2-c2cccc(C(F)(F)F)c2)ccn1)c1ccccc1 | 21.5 | 2.1 | 2970 | 5850 |  | 
O=C(CO)N1CCN(c2cc(-c3ccncc3)c(-c3cccc4ccccc34)nn2)C[C@@H]1Cc1ccccc1 | 552 | 31.8 | 72.5 |  |  | 
C[C@H](Nc1nccc(-c2cc(C3CCNCC3)nnc2-c2cccc(C(F)(F)F)c2)n1)c1ccccc1 | 5.3 | 1.6 | 1580 | 1560 |  | 
N[C@H](CNc1cc(-c2ccncc2)c(-c2cccc3ccccc23)nn1)Cc1ccc(F)cc1 | 92.2 | 1.8 | 1060 | 948 |  | 
CC(C)N[C@H](CNc1cc(-c2ccncc2)c(-c2cccc3ccccc23)nn1)Cc1ccccc1 | 110 | 20.4 | 598 |  |  | 
N[C@H](CNc1cc(-c2ccncc2)c(-c2cccc3ccccc23)nn1)Cc1ccccc1 | 50.1 | 7 | 735 | 165 |  | 
